Experimental data from different studies.
Protocols differ between the studies behind these lines.
Target: D(1A) dopamine receptor (DRD1, Homo sapiens, UniProt P21728)

| SMILES | effect on | action | method | endpoint | result |
| --- | --- | --- | --- | --- | --- |
| CCOCc1nc(O)c(-c2nnc(Cc3ccc(Cl)cn3)o2)c(O)c1-c1c(OC)cccc1OC | ligand displacement |  | radioligand | IC50 | > 30000 nM |
| CCCOc1cc2c(cc1O)[C@@H]1Cc3c(Br)cc(O)c(OCC(F)(F)F)c3CN1CC2 | cAMP | antagonist | TR-FRET | IC50 | 248 nM |
| O=C1c2ccccc2CCN1CCCCN1CCN(c2cccc(Cl)c2Cl)CC1 | cell-free assay |  | radioligand | Ki | 511 nM |
| C[C@@H]1Cc2ccccc2N1C(=O)NCCCCN(C)[C@@H]1Cc2cccc3[nH]c(=O)n(c23)C1 | ligand displacement |  | radioligand | Ki | > 10000 nM |
| O=C1c2ccccc2CCN1CCCCN1CCN(c2ccccn2)CC1 | cell-free assay |  | radioligand | Ki | 1660 nM |
| CN(CCCCNC(=O)c1cc2ccccc2[nH]1)[C@@H]1Cc2cccc3[nH]c(=O)n(c23)C1 | ligand displacement |  | radioligand | Ki | > 7900 nM |
| CCCOc1cc2c(cc1O)[C@@H]1Cc3c(Br)cc(O)c(OCC(F)F)c3CN1CC2 | cAMP | antagonist | TR-FRET | IC50 | 1450 nM |
| CCCCN1CCC(COC(=O)c2ccc(N)c(OCF)c2)CC1 | cell-free assay |  | radioligand | Ki | > 10000 nM |
| COc1ccc2c(c1)C(=O)N(CCCN1CCN(c3ccccc3OC)CC1)C2 | cell-free assay |  | radioligand | Ki | 6220 nM |
| CCCCOc1c(O)cc(Br)c2c1CN1CCc3cc(OCC(F)F)c(O)cc3[C@@H]1C2 | cAMP | antagonist | TR-FRET | IC50 | 318 nM |
